The source made the active and inactive calls. The rule behind the calls is not given here.
Tests used:
K562 = assay: Antiproliferative activity against human K562 cells assessed as reduction in cell viability after 72 hrs by cell TiterGlo luminescent cell viability assay; type: functional, cell-based
Hepatocyte [1] = assay: Antiproliferative activity against mouse primary fetal liver cells expressing C/EBP-alpha p30 assessed as reduction in cell viability after 72 hrs by cell TiterGlo luminescent cell viability assay; type: functional, cell-based
[2] = target: Cyclin-dependent kinase 5/CDK5 activator 1 (Homo sapiens) (UniProt Q00535+Q15078); assay: Inhibition of CDK5/p35 (unknown origin) assessed as remaining activity at 1 uM relative to control; type: protein-complex assay
Chain of Cyclin-dependent kinase 5/CDK5 activator 1 (Homo sapiens) (Q00535 whole entry): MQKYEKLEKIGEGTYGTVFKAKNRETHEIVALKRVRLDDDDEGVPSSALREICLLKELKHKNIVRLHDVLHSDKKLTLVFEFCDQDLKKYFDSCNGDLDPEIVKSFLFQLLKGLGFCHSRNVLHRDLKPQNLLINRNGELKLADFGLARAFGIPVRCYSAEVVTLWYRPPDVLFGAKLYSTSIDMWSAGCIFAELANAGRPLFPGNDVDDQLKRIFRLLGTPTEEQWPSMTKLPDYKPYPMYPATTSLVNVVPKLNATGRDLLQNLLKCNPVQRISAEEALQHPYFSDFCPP
Chain of Cyclin-dependent kinase 5/CDK5 activator 1 (Homo sapiens) (Q15078 99-307 partner limits assumed): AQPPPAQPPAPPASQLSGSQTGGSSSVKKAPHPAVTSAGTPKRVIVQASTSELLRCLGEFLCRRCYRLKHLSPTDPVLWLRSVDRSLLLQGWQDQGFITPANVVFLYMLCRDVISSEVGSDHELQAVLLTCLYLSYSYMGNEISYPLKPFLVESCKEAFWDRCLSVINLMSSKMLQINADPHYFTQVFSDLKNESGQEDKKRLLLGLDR

Homo sapiens = species on record: Homo sapiens; assay: Binding affinity against WDR5 S91K mutant (unknown origin) at 50 uM by differential scanning fluorimetry
How it was run: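 Thermal shift of purified recombinant S91K-mutant WDR5 measured by differential scanning fluorimetry, with test compound at 50 μM run alongside a DMSO vehicle control.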

Hepatocyte [3] = assay: Induction of myeloid differentiation in mouse primary fetal liver cells expressing C/EBP-alpha p30 assessed as upregulation of Mac-1/Gr-1 double positive cells at 20 uM after 6 days by flow cytometry analysis; type: functional, cell-based; conditions: time 6.0 day
How it was run: (§1)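 Cebpap30/p30 cells left untreated or given 20 μM compound for 6 days. Fc receptors blocked with anti-CD16/CD32, then Mac-1 and Gr-1 staining by flow cytometry, with Mac-1/Gr-1 double-positive cells counted at the indicated time points. Cytospins stained with Kwik-Diff for microscopic morphology.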

[4] = target: T1, Alpha-1A adrenergic receptor (Rattus norvegicus) (UniProt P43140); assay: Displacement of [3H]prazosin from rat […] brain alpha1 adrenergic receptor assessed as remaining activity at 1 uM after 60 mins by scintillation counting method relative to control; type: tissue-based
T1 sequence (whole entry): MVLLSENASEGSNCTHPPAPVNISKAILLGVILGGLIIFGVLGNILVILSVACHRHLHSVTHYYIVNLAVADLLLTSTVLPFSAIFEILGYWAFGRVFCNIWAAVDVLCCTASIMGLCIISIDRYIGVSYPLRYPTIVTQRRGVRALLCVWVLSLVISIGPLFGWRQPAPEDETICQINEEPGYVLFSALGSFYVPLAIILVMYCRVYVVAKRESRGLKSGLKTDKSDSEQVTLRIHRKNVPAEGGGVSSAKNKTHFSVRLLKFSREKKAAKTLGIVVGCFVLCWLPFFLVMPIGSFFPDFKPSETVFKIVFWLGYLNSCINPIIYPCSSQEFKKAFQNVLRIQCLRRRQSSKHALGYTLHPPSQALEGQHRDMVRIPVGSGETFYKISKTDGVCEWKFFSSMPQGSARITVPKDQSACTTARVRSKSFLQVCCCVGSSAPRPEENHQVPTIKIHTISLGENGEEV

[5] = Toxicity in mouse bone marrow cells assessed as reduction in colony formation at 2.5 to 20 uM after 7 day by CFU assay; type: cell-based; conditions: bone marrow cell, 168 h, dose 2.5-20 µM
[6] = target: Kappa-type opioid receptor (Homo sapiens) (UniProt P41145); assay: Displacement of [3H]U69593 from human kappa receptor assessed as remaining activity at 1 uM after 60 mins by scintillation counting analysis relative to control
Chain of Kappa-type opioid receptor (Homo sapiens) (P41145 whole entry): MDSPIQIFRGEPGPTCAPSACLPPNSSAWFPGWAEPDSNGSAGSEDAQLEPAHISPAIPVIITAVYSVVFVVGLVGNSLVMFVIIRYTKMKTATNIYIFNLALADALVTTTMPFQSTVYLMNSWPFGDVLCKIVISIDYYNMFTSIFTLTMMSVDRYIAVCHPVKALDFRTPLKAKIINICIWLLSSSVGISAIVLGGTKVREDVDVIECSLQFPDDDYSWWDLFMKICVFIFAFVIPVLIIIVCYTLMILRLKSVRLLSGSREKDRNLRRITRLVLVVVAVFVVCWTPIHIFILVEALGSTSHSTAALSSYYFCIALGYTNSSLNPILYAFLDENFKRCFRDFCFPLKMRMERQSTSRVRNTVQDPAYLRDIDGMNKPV

[7] = target: Cyclin-dependent kinase 4/cyclin D1 (Homo sapiens) (UniProt P11802+P24385); assay: Inhibition of CDK4/cycD1 (unknown origin) assessed as remaining activity at 1 uM relative to control; type: protein-complex assay
Hepatocyte [8] = assay: Induction of progenitor morphology loss in mouse primary fetal liver cells expressing C/EBP-alpha p30 at 20 uM after 6 days by Cytospin stainig based microscopic analysis; type: functional, cell-based; conditions: time 6.0 day; how it was run: as §1
Hepatocyte [9] = assay: Inhibition of colony formation in mouse primary fetal liver cells expressing C/EBP-alpha p30 at 5 to 20 uM after 7 day by colony formation assay; type: functional, cell-based; conditions: dose 5-20 µM
How it was run: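 Primary Cebpap30/p30 fetal liver cells, maintained in DMEM/10% FCS with SCF, IL-6 and IL-3, plated at 1×10^4 cells in complete methylcellulose (M3434) with compound at the indicated concentrations; colonies scored 7 days later and normalized to DMSO for each genotype; mean ± SD of triplicate experiments.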

[10] = Antiproliferative activity against human acute myeloid leukemic cells harboring N-terminal CEBPA mutation assessed as vaibility at 5 uM after 72 hrs by cell titer glo luminescent cell viability assay relative to control; type: functional, Leukemia cell
How it was run: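 20,000 viable proliferating cells per well in triplicate, exposed to 5 μM compound or 0.05% DMSO for 72 h (3 days); CellTiter-Glo luminescence, normalized to DMSO for each patient sample; mean ± SD.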

Hepatocyte [11] = assay: Induction of myeloid differentiation in mouse primary fetal liver cells expressing C/EBP-alpha p30 assessed as upregulation of Lilrb3 mRNA expression at 20 uM after 3 to 6 days by qRT-PCR analysis; type: functional, cell-based; conditions: time 3-6 day
How it was run: (§2)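 Cebpap30/p30 cells in culture with 20 μM compound for the indicated periods. Total RNA (300 ng) reverse transcribed with oligo(dT); SYBR qPCR, quantified by 2−ddCt method; mean ± SD of triplicate experiments, t-test.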

Hepatocyte [12] = assay: Induction of myeloid differentiation in mouse primary fetal liver cells expressing C/EBP-alpha p30 assessed as upregulation of Lyz2 mRNA expression at 20 uM after 3 to 6 days by qRT-PCR analysis; type: functional, cell-based; conditions: time 3-6 day; how it was run: as §2
Hepatocyte [13] = assay: Induction of myeloid differentiation in mouse primary fetal liver cells expressing C/EBP-alpha p30 assessed as upregulation of Lcn2 mRNA expression at 20 uM after 3 to 6 days by qRT-PCR analysis; type: functional, cell-based; conditions: time 3-6 day; how it was run: as §2
Hepatocyte [14] = assay: Induction of myeloid differentiation in mouse primary fetal liver cells expressing C/EBP-alpha p30 assessed as upregulation of Ccl9 mRNA expression at 20 uM after 3 to 6 days by qRT-PCR analysis; type: functional, cell-based; conditions: time 3-6 day; how it was run: as §2
[15] = target: CDK9/cyclin T1 (Homo sapiens) (UniProt O60563+P50750); assay: Inhibition of CDK9/CycT1 (unknown origin) assessed as remaining activity at 1 uM relative to control; type: protein-complex assay
Hepatocyte [16] = assay: Induction of myeloid differentiation in mouse primary fetal liver cells expressing C/EBP-alpha p30 assessed as upregulation of C3ar1 mRNA expression at 20 uM after 3 to 6 days by qRT-PCR analysis; type: functional, cell-based; conditions: time 3-6 day; how it was run: as §2

SMILES	Activity (K562)	Activity (Hepatocyte [1])	Activity [2] [%]	Activity (Homo sapiens)	Activity (Hepatocyte [3])	Activity [4] [%]	Activity [5]	Activity [6] [%]	Activity [7] [%]	Activity (Hepatocyte [8])	inhibition (Hepatocyte [9])	Activity [10] [%]	Activity (Hepatocyte [11])	Activity (Hepatocyte [12])	Activity (Hepatocyte [13])	Activity (Hepatocyte [14])	Activity [15] [%]	Activity (Hepatocyte [16])
O=C(Nc1cc(-c2cccc(CN3CCOCC3)c2)ccc1N1CCOCC1)c1c[nH]c(=O)cc1C(F)(F)F	inactive	inactive																
CN1CCN(c2ccc(-c3cccc(CN4CCOCC4)c3)cc2NC(=O)c2c[nH]c(=O)cc2C(F)(F)F)CC1			102	inactive	Active	99	Non-Toxic	102	102	Active	Active	53	Active	Active	Active	Active	98	Active

— ChEMBL document CHEMBL5712888, “Pharmacological targeting of the Wdr5-MLL interaction in C/EBPα N-terminal leukemia” (Nat Chem Biol, 2015)
